Assay results pooled from the literature.
Compare with care: the assays were run in different laboratories.
Target: Myotonin-protein kinase (DMPK, Homo sapiens, UniProt Q09013)
Residues used in one study (Q09013 1-629): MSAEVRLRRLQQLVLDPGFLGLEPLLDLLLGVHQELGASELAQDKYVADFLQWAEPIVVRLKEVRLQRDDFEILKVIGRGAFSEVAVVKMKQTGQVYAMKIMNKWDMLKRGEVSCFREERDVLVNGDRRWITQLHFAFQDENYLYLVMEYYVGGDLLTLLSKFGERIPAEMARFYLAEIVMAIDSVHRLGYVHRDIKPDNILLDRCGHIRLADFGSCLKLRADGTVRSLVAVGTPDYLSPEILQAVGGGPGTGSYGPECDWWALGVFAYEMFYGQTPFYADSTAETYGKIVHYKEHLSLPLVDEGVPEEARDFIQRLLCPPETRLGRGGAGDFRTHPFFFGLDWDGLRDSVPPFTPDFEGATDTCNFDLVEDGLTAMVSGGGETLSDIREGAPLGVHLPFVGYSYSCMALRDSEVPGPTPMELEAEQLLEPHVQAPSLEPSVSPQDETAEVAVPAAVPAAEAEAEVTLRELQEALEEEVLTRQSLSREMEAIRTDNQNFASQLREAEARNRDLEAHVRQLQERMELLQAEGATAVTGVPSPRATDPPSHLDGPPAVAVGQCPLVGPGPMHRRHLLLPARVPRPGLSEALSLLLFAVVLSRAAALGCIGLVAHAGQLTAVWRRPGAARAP

Structure (SMILES) | read-out | mode | method | tested at | endpoint | value
Nc1ncc(-c2nc(N3CCOCC3)nc(N3CCOCC3)n2)c(C(F)F)n1 | binding |  | competition with immobilised ligand | 10 µM | remaining binding | 76%
C#Cc1n[nH]c2c(-c3cn([C@@H](C)c4ccccn4)c(=O)[nH]c3=O)cc(F)cc12 | enzyme activity | inhibitor |  | 0.1 µM | inhibition | 3.2%
Cc1nn(C)cc1-c1nc2c(N3CCN(Cc4ccc(Cl)cc4)CC3)c(Cl)cnc2[nH]1 | binding |  | competition with immobilised ligand | 1 µM | remaining binding | 100%
Cn1cc(-c2cc(F)cc(N3CCn4c(cc5c4CCCC5)C3=O)c2CO)cc(Nc2ccc(N3CCN(C4COC4)CC3)cn2)c1=O | enzyme activity | inhibitor |  | 0.1 µM | inhibition | -7%
COc1ncccc1-c1cnn2ccc(N3CCN(C(=O)OC(C)C)CC3)nc12 | binding |  | competition with immobilised ligand | 1 µM | remaining binding | 98%
Cn1cncc1[C@](O)(COc1ccc(C#N)cc1-c1ccc(OC(F)(F)F)cc1)c1ccc(C#N)cc1 | cell-free assay |  | competition with immobilised ligand | 1 µM | remaining binding | 98%
CC(C)(C)c1cc(C=C(C#N)C#N)cc(Br)c1O | enzyme activity | inhibitor |  | 0.5 µM | remaining activity | 96.9%
C#Cc1n[nH]c2c(-c3cn([C@@H](C)c4ccccc4)c(=O)[nH]c3=O)cc(F)cc12 | enzyme activity | inhibitor |  | 0.1 µM | inhibition | -4%
Cn1cc(-c2cccc(N3CCc4c(sc5c4CC(C)(C)C5)C3=O)c2CO)cc(Nc2ccncn2)c1=O | enzyme activity | inhibitor |  | 1 µM | inhibition | -4%
O=c1[nH]c2ccccc2n1C1CCN(Cc2ccc(-c3[nH]c4cc5ncnc5cc4nc3-c3ccccc3)cc2)CC1 | cell-free assay |  |  | 0.5 µM | remaining signal | 98%
